# Source: ChEMBL document CHEMBL1629583, “Establishment of in vitro susceptibility testing methodologies and comparative activities of piperacillin in combination with the penem {beta}-lactamase inhibitor BLI-489” (2009)
# Key:
# Assay type in all cases: functional
# [1] = tested on: Enterococcus faecium; experiment: Antimicrobial activity against vancomycin-resistant Enterococcus faecium clinical isolate after 18 to 22 hrs by broth microdilution method in presence of beta-lactamase inhibitor BLI-489
# Outline: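 CLSI broth microdilution in Mueller-Hinton II broth. Antibiotic in serial dilution with the β-lactamase inhibitor held at a constant 4 μg/ml. Inoculum 10^5 CFU/ml. Incubated 18 to 22 h at 35°C in ambient air.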
# [2] = tested on: Escherichia coli; experiment: Antimicrobial activity against class A extended spectrum beta-lactamase- producing Escherichia coli clinical isolate after 18 to 22 hrs by broth microdilution method in presence of beta-lactamase inhibitor BLI-489
# Outline: (§1)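 Piperacillin serially diluted with BLI-489 held at a constant 4 μg/ml, by CLSI broth microdilution in Mueller-Hinton II broth. Inoculum was 10^5 CFU/ml. Plates were incubated 18 to 22 h at 35°C in ambient air. MIC was the lowest concentration completely inhibiting growth seen by the unaided eye.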
# [3] = tested on: Staphylococcus aureus; experiment: Antimicrobial activity against methicillin-susceptible Staphylococcus aureus clinical isolate after 18 to 22 hrs by broth microdilution method in presence of beta-lactamase inhibitor BLI-489; outline: as §1
# [4] = tested on: Proteus vulgaris; experiment: Antimicrobial activity against Proteus vulgaris clinical isolate after 18 to 22 hrs by broth microdilution method in presence of beta-lactamase inhibitor Tazobactam
# Outline: (§2)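 Piperacillin-tazobactam was tested by CLSI broth microdilution in Mueller-Hinton II broth against clinical isolates. Inoculum was 10^5 CFU/ml, with 18 to 22 h incubation at 35°C in ambient air. MIC was read as the lowest concentration completely inhibiting visible growth.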
# [5] = tested on: Enterococcus faecium; experiment: Antimicrobial activity against Enterococcus faecium clinical isolate after 18 to 22 hrs by broth microdilution method in presence of beta-lactamase inhibitor BLI-489
# Outline: (§3)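 CLSI broth microdilution in Mueller-Hinton II broth. Serial dilutions of piperacillin were tested with BLI-489 held at a constant 4 μg/ml. Inoculum was 10^5 CFU/ml. Plates were incubated 18 to 22 h at 35°C in ambient air. MIC was the lowest concentration giving complete growth inhibition by unaided eye.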
# [6] = tested on: Streptococcus pyogenes; experiment: Antimicrobial activity against Streptococcus pyogenes clinical isolate after 18 to 22 hrs by broth microdilution method in presence of beta-lactamase inhibitor Tazobactam
# Outline: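 Streptococcal isolates were tested with piperacillin-tazobactam by CLSI broth microdilution in Mueller-Hinton II broth supplemented with 5% lysed horse blood. Inoculum was 10^5 CFU/ml, incubated 18 to 22 h at 35°C in ambient air. Visual endpoint: lowest concentration with complete inhibition.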
# [7] = tested on: Klebsiella pneumoniae; experiment: Antimicrobial activity against AmpC- producing Klebsiella pneumoniae clinical isolate after 18 to 22 hrs by broth microdilution method in presence of beta-lactamase inhibitor BLI-489
# Outline: (§4)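 CLSI broth microdilution in Mueller-Hinton II broth. Piperacillin serial dilutions were combined with BLI-489 held constant at 4 μg/ml. Inoculum was 10^5 CFU/ml. Plates were incubated 18 to 22 h at 35°C in ambient air. MIC was the lowest concentration completely inhibiting growth seen by the unaided eye. Piperacillin-tazobactam interpretive criteria were applied.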
# [8] = tested on: Burkholderia cepacia; experiment: Antimicrobial activity against Burkholderia cepacia clinical isolate after 18 to 22 hrs by broth microdilution method in presence of beta-lactamase inhibitor BLI-489; outline: as §4
# [9] = tested on: Clostridium perfringens; experiment: Antimicrobial activity against Clostridium perfringens clinical isolate after 18 to 22 hrs by broth microdilution method in presence of beta-lactamase inhibitor BLI-489
# [10] = tested on: Haemophilus parainfluenzae; experiment: Antimicrobial activity against Haemophilus parainfluenzae clinical isolate after 18 to 22 hrs by broth microdilution method in presence of beta-lactamase inhibitor Tazobactam
# Outline: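 […] was used for CLSI broth microdilution with piperacillin-tazobactam. Inoculum was 10^5 CFU/ml, incubated 18 to 22 h at 35°C in ambient air. MIC was the lowest concentration with no growth visible to the unaided eye.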
# [11] = tested on: Acinetobacter lwoffii; experiment: Antimicrobial activity against Acinetobacter lwoffii clinical isolate after 18 to 22 hrs by broth microdilution method in presence of beta-lactamase inhibitor BLI-489; outline: as §4
# [12] = tested on: Moraxella catarrhalis; experiment: Antimicrobial activity against Moraxella catarrhalis clinical isolate after 18 to 22 hrs by broth microdilution method in presence of beta-lactamase inhibitor BLI-489; outline: as §3
# [13] = tested on: Enterobacter cloacae; experiment: Antimicrobial activity against AmpC beta-lactamase-producing Enterobacter cloacae clinical isolate after 18 to 22 hrs by broth microdilution method in presence of beta-lactamase inhibitor BLI-489; outline: as §4
# [14] = tested on: Klebsiella pneumoniae; experiment: Antimicrobial activity against Klebsiella pneumoniae clinical isolate after 18 to 22 hrs by broth microdilution method in presence of beta-lactamase inhibitor BLI-489; outline: as §3
# [15] = tested on: Enterococcus casseliflavus; experiment: Antimicrobial activity against Enterococcus casseliflavus clinical isolate after 18 to 22 hrs by broth microdilution method in presence of beta-lactamase inhibitor Tazobactam
# Outline: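 Piperacillin-tazobactam was tested on recent clinical isolates by CLSI broth microdilution in Mueller-Hinton II broth, with tazobactam at constant 4 μg/ml. Wells held 10^5 CFU/ml and were incubated 18 to 22 h at 35°C in ambient air. MIC was the lowest concentration with no growth visible to the unaided eye.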
# [16] = tested on: Stenotrophomonas maltophilia; experiment: Antimicrobial activity against Stenotrophomonas maltophilia clinical isolate after 18 to 22 hrs by broth microdilution method in presence of beta-lactamase inhibitor Tazobactam; outline: as §2
# [17] = tested on: Bacteroides thetaiotaomicron; experiment: Antimicrobial activity against Bacteroides thetaiotaomicron clinical isolate after 18 to 22 hrs by broth microdilution method
# [18] = tested on: Enterococcus gallinarum; experiment: Antimicrobial activity against Enterococcus gallinarum clinical isolate after 18 to 22 hrs by broth microdilution method in presence of beta-lactamase inhibitor Tazobactam; outline: as §2
# [19] = tested on: Haemophilus influenzae; experiment: Antimicrobial activity against beta-lactamase-negative Haemophilus influenzae clinical isolate after 18 to 22 hrs by broth microdilution method in presence of beta-lactamase inhibitor BLI-489
# Outline: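 Haemophilus isolates were tested in Haemophilus test medium by CLSI broth microdilution. Serial piperacillin dilutions carried BLI-489 fixed at 4 μg/ml. Inoculum was 10^5 CFU/ml, incubated 18 to 22 h at 35°C in ambient air. MIC was the lowest concentration completely inhibiting growth by eye.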
smiles,measurement,setting,value
CCN1CCN(C(=O)N[C@@H](C(=O)N[C@@H]2C(=O)N3[C@@H]2SC(C)(C)[C@@H]3C(=O)O)c2ccccc2)C(=O)C1=O [PIPERACILLIN],MIC50,[1],> 128 µg/mL
same,MIC50,[2],64 µg/mL
same,MIC90,[2],128 µg/mL
same,MIC50,[3],0.25 µg/mL
same,MIC90,[3],0.5 µg/mL
same,MIC50,[4],0.5 µg/mL
same,MIC90,[4],2 µg/mL
same,MIC50,[5],4 µg/mL
same,MIC90,[5],> 128 µg/mL
same,MIC50,[6],0.03 µg/mL
same,MIC90,[6],0.06 µg/mL
same,MIC50,[7],16 µg/mL
same,MIC90,[7],> 128 µg/mL
same,MIC50,[8],1 µg/mL
same,MIC90,[8],2 µg/mL
same,MIC,[9],≤ 0.015 µg/mL
same,MIC50,[9],≤ 0.015 µg/mL
same,MIC90,[9],≤ 0.015 µg/mL
same,MIC50,[10],0.06 µg/mL
same,MIC90,[10],0.25 µg/mL
same,MIC50,[11],4 µg/mL
same,MIC90,[11],16 µg/mL
same,MIC,[12],≤ 0.004 µg/mL
same,MIC50,[12],≤ 0.004 µg/mL
same,MIC90,[12],0.015 µg/mL
same,MIC50,[13],2 µg/mL
same,MIC90,[13],8 µg/mL
same,MIC50,[14],2 µg/mL
same,MIC90,[14],8 µg/mL
same,MIC50,[15],4 µg/mL
same,MIC90,[15],16 µg/mL
same,MIC,[16],> 128 µg/mL
same,MIC50,[16],> 128 µg/mL
same,MIC90,[16],> 128 µg/mL
same,MIC50,[17],32 µg/mL
same,MIC90,[17],> 128 µg/mL
same,MIC50,[18],4 µg/mL
same,MIC90,[18],16 µg/mL
same,MIC,[19],≤ 0.004 µg/mL
same,MIC50,[19],≤ 0.004 µg/mL
same,MIC90,[19],0.015 µg/mL
